HNF4A DNA FP – change in binding of human HNF4A to DNA, primary screen, biochemical, fluorescence polarization, FITC-DNA; actives 0.3% (n = 360,000); 1 h; Hepatocyte nuclear factor 4-alpha (Homo sapiens), P41235; activity change, % at 10 µM; in the data active = activity change above about 30%, passing the limit was not always enough
CSN inh – inhibitors of CSN-mediated cullin deneddylation, primary screen, biochemical, fluorescence polarization, uHTS. Purified CSN, SCF-Nedd8-OG deneddylation. inhibition, % at 12.5 µM. actives 0.38% (n = 360,000);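 active = pattern-corrected inhibition above about 35%, with an unprinted fluorescence ratio check between 0.5 and 1.5, limit read from the data, passing the limit was not always enough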;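 also: 0% = enzyme with substrate and 100% = substrate without enzyme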
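Test system: Human Csn5 produced in HEK293T cells | Compound: 12.5 µM single point | Times: 90 min, room temperature | Signal: Fluorescence polarization readout | Read-out basis: % inhibition of substrate cleavage by Csn5 | Controls: no-enzyme wells high, enzyme-with-substrate wells low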
Myeloid diff MLP – induction of myeloid progenitor differentiation, primary screen, cell-based, flow cytometry, MLPCN library | ER-HoxA9 myeloid progenitors, lysozyme-GFP differentiation | calls only at 10 µM | actives 1% (n = 360,000) | AID 624256, 2012;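 active = normalized GFP-positive differentiation at or above the plate's own cutoff, the solvent-only control mean plus 3 SD; inconclusive = no clear call, values can overlap the other calls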;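 also: cells exposed to compound for four days before flow analysis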
Rpn11 block – Rpn11 (PSMD14) deubiquitinase inhibitors, primary screen, biochemical, fluorescence polarization, uHTS; human 26S proteasome, Ub4-pepOG fluorescence polarization; 20S core pre-blocked with epoxomicin; inhibition, % at 20 µM; actives 0.59% (n = 360,000);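 active = inhibition at 20 µM, scaled to each plate's controls, above about 33%, limit read from the data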
Target sequence (O00487 whole entry, looked up): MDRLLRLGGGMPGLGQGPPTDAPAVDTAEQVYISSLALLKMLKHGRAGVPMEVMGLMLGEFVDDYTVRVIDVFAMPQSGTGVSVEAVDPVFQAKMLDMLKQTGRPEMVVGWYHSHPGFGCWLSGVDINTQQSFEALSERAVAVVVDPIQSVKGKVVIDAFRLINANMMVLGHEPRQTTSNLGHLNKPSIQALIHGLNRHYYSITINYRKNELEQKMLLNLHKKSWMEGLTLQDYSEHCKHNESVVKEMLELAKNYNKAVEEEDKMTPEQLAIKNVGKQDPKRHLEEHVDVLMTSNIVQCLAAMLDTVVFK
TPT1 inhibitor – Candida albicans TPT1 enzyme inhibitors, primary screen, biochemical, fluorescence polarization; inhibition, % at 5 µM; tRNA 2'-phosphotransferase TPT1 (Candida albicans SC5314); recombinant caTPT1, FP RNA substrate dephosphorylation; actives 0.81% (n = 300,000);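 active = inhibition above the mean of all tested compounds plus 3 SD, set per screening campaign, cut at about 24% in these data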;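 also: plate controls were DMSO alone for no effect and ferristatin control at 100 nM for full effect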
Rpn11 inh conf – Rpn11 (PSMD14) deubiquitinase inhibitors, confirmation, biochemical, fluorescence polarization, single concentration | actives 29% (n = 1,900) | shares compounds with Rpn11 block | inhibition, % at 20 µM | purified human 26S proteasome, Ub4-pepOG fluorescence polarization; proteasome pretreated with epoxomicin
MMP-2 inh – MMP-2 enzyme inhibition, confirmation, counter-screen for RPN11 inhibitor project, biochemical, fluorescence, single concentration. AID 602330, 2012. actives 4% (n = 1,900). recombinant MMP-2, FRET peptide cleavage fluorescence. shares compounds with Rpn11 block. inhibition, % at 20 µM;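 also: human MMP-2 activated beforehand with APMA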
Thrombin FP – bovine thrombin protease inhibition, confirmation, counter-screen for Rpn11 inhibitor project, biochemical, fluorescence polarization, single concentration. shares compounds with Rpn11 block. bovine thrombin cleavage of Ub4-pepOG. inhibition, % at 20 µM. actives 13% (n = 1,900). AID 602333, 2012;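 active = mean inhibition at least 40% at 20 µM, or signal 3 deviations below plate average, so some actives read negative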;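 also: plate controls were thrombin with DMSO for no effect and buffer wells lacking thrombin for full effect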
Starred values were filed as active, the others as inactive; i = inactive; u = inconclusive; x = no result given; + = active, no number. The list is not random: actives were taken first. Their share in the collection is about 2.3%. Rule as the data show it, unless noted: active = inhibition above about 40%; inactive = the rest.

SMILES	HNF4A DNA FP	CSN inh	Myeloid diff MLP	Rpn11 block	TPT1 inhibitor	Rpn11 inh conf	MMP-2 inh	Thrombin FP
COc1ccccc1NC(=O)CSc1ccc(-c2ccc(-n3cccn3)cc2)nn1	3	4	i	97*	-3	117*	-13	3
COc1cccc(N2CCN(Cc3nc4scc(-c5ccccc5)c4c(=O)[nH]3)CC2)c1	9	-5	i	53*	5	12	30	22
COc1ccccc1NS(=O)(=O)c1c(C)[nH]c(C)c1C(=O)N1CCCC1	-6	2	i	-5	-2	x	x	x
CCOC(=O)c1sc2nc(N3CCOCC3)c3c(c2c1N)CCCC3	-2	-4	i	-2	4	x	x	x
CC(=O)c1c(C)[nH]c2ccccc2c1=O	11	-1	i	-7	-4	x	x	x
Cc1ccc(-n2c(=O)c3cc4c(=O)n(-c5ccc(C)c(C)c5)c(=O)c4c(C(=O)c4ccc(C(=O)O)cc4)c3c2=O)cc1C	-58	84*	i	109*	-1	4	11	39
COC(=O)c1c(NC(=O)c2ccc(S(=O)(=O)N3CC(C)OC(C)C3)cc2)sc2c1CCN(C)C2 (stereo not drawn)	2	94	i	69*	x	93*	-50	35
Cc1ccc(C)c(NC(=S)N2CCC(NC(=O)c3ccccc3)CC2)c1	3	-3	i	0	-4	x	x	x
O=C1COc2ccc(C(=O)COC(=O)c3ccccc3[N+](=O)[O-])cc2N1	8	15	i	8	3	x	x	x
CCN1CCN(C(=O)c2ccc(CN(c3ccccc3)S(=O)(=O)c3ccccc3)cc2)CC1	-1	-15	i	0	-1	x	x	x
CCOc1ccc2nc(N3C(=O)/C(=C/c4ccc(Cl)cc4)NC3=S)sc2c1	-44	2	i	47*	x	31	-6	0
COc1ccc(-c2cc(C(=O)Nc3ccc(Br)cc3)no2)cc1	3	5	i	59*	-3	-27	-43	-20
O=C(Nc1nnc(Cc2c[nH]c3ccccc23)s1)c1ccc(Cl)cc1Cl	16	-5	+	42*	20	29	0	10
Cc1ccc(C2C=C(c3ccccc3OC(F)F)Nc3ncnn32)cc1 (stereo not drawn)	-3	3	i	7	1	x	x	x
CCOc1cc(/C=C(\C#N)C(=O)Nc2cccc(C(=O)O)c2)ccc1OCc1ccc(Br)cc1	-5	22	i	107*	-4	-11	-7	-4
O=C(c1ccc2c3c(cccc13)CC2)C1CCCN(Cc2cccnc2)C1 (stereo not drawn)	1	-1	i	37*	3	-10	1	-17
CCn1c2nc(SCCN3CCOCC3)nnc2c2cc(C)cc(C)c21	-1	4	i	0	2	x	x	x

Compound activity as filed in PubChem.
